These results are taken from the RNAGym collection of RNA variant scans (doi:10.1002/anie.201605470).

Sequences and labels used below:
B1: Osa-1-4 twister ribozyme (parent)
chain: CCGCCUAACACUGCCAAUGCCGGUCCCAAGCCCGGAUAAAAGUGGAGGGGGCGG

Variants of B1 are the subject of this series. The series is described as follows: self-cleavage, relative activity (ratio to wild type); higher = more cleavage; co-transcriptional. The procedure, abridged:
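For each read, cleavage status was taken from whether upstream sequence was present. The reads came from an Oryza sativa twister ribozyme of 54 nucleotides, whose DNA template was synthesised with 97 % wild-type base and 1 % of each other base at the 48 positions downstream of the cleavage site. The template was transcribed in vitro at 37 °C for 2 h with co-transcriptional self-cleavage, and the RNA was reverse-transcribed using a template-switching oligonucleotide, PCR-amplified and deep-sequenced. Relative activity is the fraction cleaved normalised to wild type.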
As for CCGCCUAACUCUGCCAAUGCCAGUCCCAAGCCCGGAUAAAAGUGGAGGGGGCGG, the self-cleavage was 0.05.

On to CCGCCUAACUCUGCCAAUGCCCGUCCCAAGCCCGGAUAAAAGUGGAGGGGGCGG, for which the self-cleavage amounted to 0.02.

On to CCGCCUAACUCUGCCAAUGCCUGUCCCAAGCCCGGAUAAAAGUGGAGGGGGCGG, for which the self-cleavage is 0.03.

Consider CCGCCUAACUCUGCCAAUGCCGGUCCCAAGCCCGGAUAAAAGUGGAGGGGGAGG, for which the self-cleavage is 0.04.

On to CCGCCUAACUCUGCCAAUGCCGGUCCCAAGCCCGGAUAAAAGUGGAGGGGGUGG, for which the self-cleavage was found to be 0.05.

On to CCGCCUAACUCUGCCAAUGCCGGUCCCAAGCCCGGAUAAAAGUGGAGGGGGGGG, for which the self-cleavage is 0.07.

Regarding CCGCCUAACUCUGCCAAUGCCGGUCCCAAGCCCGGAUAAAAGUGGAAGGGGCGG, the self-cleavage came out at 0.02.

Regarding CCGCCUAACUCUGCCAAUGCCGGUCCCAAGCCCGGAUAAAAGUGGACGGGGCGG, the self-cleavage stood at 0.02.

Take CCGCCUAACUCUGCCAAUGCCGGUCCCAAGCCCGGAUAAAAGUGGAUGGGGCGG: the self-cleavage was determined as 0.02.

As to CCGCCUAACUCUGCCAAUGCCGGCCCCAAGCCCGGAUAAAAGUGGAGGGGGCGG, the self-cleavage stood at 0.02.

Take CCGCCUAACUCUGCCAAUGCCGGGCCCAAGCCCGGAUAAAAGUGGAGGGGGCGG: the self-cleavage was determined as 0.01.

With CCGCCUAACUCUGCCAAUGCCGGACCCAAGCCCGGAUAAAAGUGGAGGGGGCGG, the self-cleavage amounted to 0.03.

In the case of CCGCCUAACUCUGCCAAUGCCGGUCCCAAGCCCGGAUAAAAGUGGAGGGGUCGG, the self-cleavage was determined as 0.03.

With CCGCCUAACUCUGCCAAUGCCGGUCCCAAGCCCGGAUAAAAGUGGAGGGGACGG, the self-cleavage came out at 0.04.

As for CCGCCUAACUCUGCCAAUGCCGGUCCCAAGCCCGGAUAAAAGUGGAGGGGCCGG, the self-cleavage came to 0.02.

As to CCGCCUAACUCUGCCAAGGCCGGUCCCAAGCCCGGAUAAAAGUGGAGGGGGCGG, the self-cleavage was 0.07.

Consider CCGCCUAACUCUGCCAACGCCGGUCCCAAGCCCGGAUAAAAGUGGAGGGGGCGG, for which the self-cleavage was 0.05.

On to CCGCCUAACUCUGCCAAAGCCGGUCCCAAGCCCGGAUAAAAGUGGAGGGGGCGG, for which the self-cleavage stood at 0.03.

Regarding CCGCCUAACUCUGCCAAUGCCGGUCCCAAGCCCGGAUAAAAGUGGAGGGGGCCG, the self-cleavage came to 0.02.

Take CCGCCUAACUCUGCCAAUGCCGGUCCCAAGCCCGGAUAAAAGUGGAGGGGGCUG: the self-cleavage amounted to 0.03.

For CCGCCUAACUCUGCCAAUGCCGGUCCCAAGCCCGGAUAAAAGUGGAGGGGGCAG, the self-cleavage worked out at 0.04.

With CCGCCUAACUCUGCCAAUGCCGGUCCCAAGCGCGGAUAAAAGUGGAGGGGGCGG, the self-cleavage turned out to be 0.04.

Turning to CCGCCUAACUCUGCCAAUGCCGGUCCCAAGCUCGGAUAAAAGUGGAGGGGGCGG, the self-cleavage stood at 0.02.

Consider CCGCCUAACUCUGCCAAUGCCGGUCCCAAGCACGGAUAAAAGUGGAGGGGGCGG, for which the self-cleavage is 0.01.

With CCGCCUAACUCCGCCAAUGCCGGUCCCAAGCCCGGAUAAAAGUGGAGGGGGCGG, the self-cleavage turned out to be 0.02.

Consider CCGCCUAACUCGGCCAAUGCCGGUCCCAAGCCCGGAUAAAAGUGGAGGGGGCGG, for which the self-cleavage amounted to 0.02.

Regarding CCGCCUAACUCAGCCAAUGCCGGUCCCAAGCCCGGAUAAAAGUGGAGGGGGCGG, the self-cleavage is 0.05.

In the case of CCGCCUAACAAUGCCAAUGCCGGUUCCAAGCCCGGAUAAAAGUGGAGGGGGCGG, the self-cleavage worked out at 0.18.

With CCGCCUAACAAUGCCAAUGCCGGUGCCAAGCCCGGAUAAAAGUGGAGGGGGCGG, the self-cleavage stood at 0.05.

As for CCGCCUAACAAUGCCAAUGCCGGUACCAAGCCCGGAUAAAAGUGGAGGGGGCGG, the self-cleavage turned out to be 0.11.

Turning to CCGCCUAACUCUGCCAAUGCCGGUCCCAAGCCGGGAUAAAAGUGGAGGGGGCGG, the self-cleavage was 0.01.

Regarding CCGCCUAACUCUGCCAAUGCCGGUCCCAAGCCUGGAUAAAAGUGGAGGGGGCGG, the self-cleavage is 0.04.

On to CCGCCUAACUCUGCCAAUGCCGGUCCCAAGCCAGGAUAAAAGUGGAGGGGGCGG, for which the self-cleavage came out at 0.02.

Consider CCGCCUAACAAUGCCAAUGCCGGUCCCAAGCCCGGAUAAAAGUGGAGGGGGCGG, for which the self-cleavage amounted to 0.84.

For the variant CCGCCUAACAAUGCAAAUGCCGGUCCCAAGCCCGGAUAAAAGUGGAGGGGGCGG, the self-cleavage is 0.12.

As for CCGCCUAACAAUGCUAAUGCCGGUCCCAAGCCCGGAUAAAAGUGGAGGGGGCGG, the self-cleavage came to 0.07.

CCGCCUAACAAUGCGAAUGCCGGUCCCAAGCCCGGAUAAAAGUGGAGGGGGCGG: the self-cleavage was determined as 0.1.

Turning to CCGCCUAACUCUGCCAAUGCCGGUCCCAAGCCCGGAUAAAAGUGGAGGGGGCGA, the self-cleavage turned out to be 0.06.

As to CCGCCUAACUCUGCCAAUGCCGGUCCCAAGCCCGGAUAAAAGUGGAGGGGGCGC, the self-cleavage was 0.04.

Turning to CCGCCUAACUCUGCCAAUGCCGGUCCCAAGCCCGGAUAAAAGUGGAGGGGGCGU, the self-cleavage was 0.21.

Regarding CCGCCUAACAAUGCCAAUGGCGGUCCCAAGCCCGGAUAAAAGUGGAGGGGGCGG, the self-cleavage came to 0.06.

Take CCGCCUAACAAUGCCAAUGUCGGUCCCAAGCCCGGAUAAAAGUGGAGGGGGCGG: the self-cleavage amounted to 0.66.

On to CCGCCUAACAAUGCCAAUGACGGUCCCAAGCCCGGAUAAAAGUGGAGGGGGCGG, for which the self-cleavage stood at 0.62.

For CCGCCUAACUCUGCCAAUGCCGGUCCCAAGCCCGGAUAAAAGUGGAGGGAGCGG, the self-cleavage turned out to be 0.05.

On to CCGCCUAACUCUGCCAAUGCCGGUCCCAAGCCCGGAUAAAAGUGGAGGGCGCGG, for which the self-cleavage came to 0.03.

On to CCGCCUAACUCUGCCAAUGCCGGUCCCAAGCCCGGAUAAAAGUGGAGGGUGCGG, for which the self-cleavage amounted to 0.04.

CCGCCUAACUCUGCCAAUGCCGGUCCCAAGCCCGGAUAAAAGUGAAGGGGGCGG: the self-cleavage was found to be 0.03.

As to CCGCCUAACUCUGCCAAUGCCGGUCCCAAGCCCGGAUAAAAGUGUAGGGGGCGG, the self-cleavage came to 0.02.
